# Experimental data: ChEMBL document CHEMBL5058577, “EUbOPEN Chemogenomics Library 2 (Multiplex)” (2022)
# System: U2OS
# Experiment: Multiplex assay against U2OS
# Format: toxicity, cell-based
# Conditions: human
# How it was run: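 Cells stained live at seeding with Hoechst33342, BioTracker Green Microtubule Cytoskeleton Dye, MitoTracker Red and Annexin V Alexa Fluor 680 were imaged on a CQ1 microscope at 37°C and 5% CO2 after compound addition. Their classification by CellPathfinder machine-learning gating ran from Hoechst high-intensity objects versus normal cells, to healthy, pyknosed or fragmented nuclei among normal cells, to mitotic or apoptotic among pyknosed cells. Tubulin, mitochondrial-mass and membrane-permeability phenotypes are per cents of healthy-nucleus cells.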
# [1] = 12 h, 1 µM, compound concentration 1 uM, replicate 1
# [2] = 12 h, 1 µM, compound concentration 1 uM, replicate 2
# [3] = 12 h, 10 µM, compound concentration 10 uM, replicate 1
# [4] = 12 h, 10 µM, compound concentration 10 uM, replicate 2
# [5] = 24 h, 1 µM, compound concentration 1 uM, replicate 1
# [6] = 24 h, 1 µM, compound concentration 1 uM, replicate 2
# [7] = 24 h, 10 µM, compound concentration 10 uM, replicate 1
# [8] = 24 h, 10 µM, compound concentration 10 uM, replicate 2
# [9] = 48 h, 1 µM, compound concentration 1 uM, replicate 1
# [10] = 48 h, 1 µM, compound concentration 1 uM, replicate 2
# [11] = 48 h, 10 µM, compound concentration 10 uM, replicate 1
# [12] = 48 h, 10 µM, compound concentration 10 uM, replicate 2
compound,measurement,setting,value
CC(C)(C)c1cc(NC(=O)Nc2ccc(-c3cn4c(n3)sc3cc(OCCN5CCOCC5)ccc34)cc2)no1 [QUIZARTINIB],Population Apoptotic (%),[1],48%
same,Population Fragmented Nuclei (%),[1],24%
same,Population Healthy Nuclei (%),[1],61%
same,Population Hoechst High Intensity Objects (%),[1],6%
same,Population Membrane Permeable-Phenotype (%),[1],13%
same,Population Mitochondria Different-Phenotype (%),[1],4%
same,Population Mitotic Cells (%),[1],51%
same,Population Normal (%),[1],93%
same,Population Pyknosed Nuclei (%),[1],14%
same,Population Tubulin-Different-Phenotype (%),[1],8%
same,Total Cell Count,[1],213
same,Population Apoptotic (%),[2],78%
same,Population Fragmented Nuclei (%),[2],17%
same,Population Healthy Nuclei (%),[2],70%
same,Population Hoechst High Intensity Objects (%),[2],1%
same,Population Membrane Permeable-Phenotype (%),[2],6%
same,Population Mitochondria Different-Phenotype (%),[2],6%
same,Population Mitotic Cells (%),[2],21%
same,Population Normal (%),[2],98%
same,Population Pyknosed Nuclei (%),[2],11%
same,Population Tubulin-Different-Phenotype (%),[2],4%
same,Total Cell Count,[2],119
same,Population Apoptotic (%),[3],58%
same,Population Fragmented Nuclei (%),[3],30%
same,Population Healthy Nuclei (%),[3],47%
same,Population Hoechst High Intensity Objects (%),[3],13%
same,Population Membrane Permeable-Phenotype (%),[3],85%
same,Population Mitochondria Different-Phenotype (%),[3],26%
same,Population Mitotic Cells (%),[3],41%
same,Population Normal (%),[3],86%
same,Population Pyknosed Nuclei (%),[3],21%
same,Population Tubulin-Different-Phenotype (%),[3],76%
same,Total Cell Count,[3],197
same,Population Apoptotic (%),[4],23%
same,Population Fragmented Nuclei (%),[4],11%
same,Population Healthy Nuclei (%),[4],65%
same,Population Hoechst High Intensity Objects (%),[4],6%
same,Population Membrane Permeable-Phenotype (%),[4],62%
same,Population Mitochondria Different-Phenotype (%),[4],33%
same,Population Mitotic Cells (%),[4],76%
same,Population Normal (%),[4],94%
same,Population Pyknosed Nuclei (%),[4],22%
same,Population Tubulin-Different-Phenotype (%),[4],54%
same,Total Cell Count,[4],100
same,Population Apoptotic (%),[5],57%
same,Population Fragmented Nuclei (%),[5],25%
same,Population Healthy Nuclei (%),[5],56%
same,Population Hoechst High Intensity Objects (%),[5],2%
same,Population Membrane Permeable-Phenotype (%),[5],15%
same,Population Mitochondria Different-Phenotype (%),[5],8%
same,Population Mitotic Cells (%),[5],42%
same,Population Normal (%),[5],97%
same,Population Pyknosed Nuclei (%),[5],17%
same,Population Tubulin-Different-Phenotype (%),[5],7%
same,Total Cell Count,[5],234
same,Population Apoptotic (%),[6],62%
same,Population Fragmented Nuclei (%),[6],15%
same,Population Healthy Nuclei (%),[6],72%
same,Population Hoechst High Intensity Objects (%),[6],0%
same,Population Membrane Permeable-Phenotype (%),[6],9%
same,Population Mitochondria Different-Phenotype (%),[6],4%
same,Population Mitotic Cells (%),[6],37%
same,Population Normal (%),[6],99%
same,Population Pyknosed Nuclei (%),[6],12%
same,Population Tubulin-Different-Phenotype (%),[6],5%
same,Total Cell Count,[6],134
same,Population Apoptotic (%),[7],63%
same,Population Fragmented Nuclei (%),[7],34%
same,Population Healthy Nuclei (%),[7],34%
same,Population Hoechst High Intensity Objects (%),[7],11%
same,Population Membrane Permeable-Phenotype (%),[7],55%
same,Population Mitochondria Different-Phenotype (%),[7],38%
same,Population Mitotic Cells (%),[7],36%
same,Population Normal (%),[7],88%
same,Population Pyknosed Nuclei (%),[7],30%
same,Population Tubulin-Different-Phenotype (%),[7],45%
same,Total Cell Count,[7],195
same,Population Apoptotic (%),[8],51%
same,Population Fragmented Nuclei (%),[8],10%
same,Population Healthy Nuclei (%),[8],58%
same,Population Hoechst High Intensity Objects (%),[8],2%
same,Population Membrane Permeable-Phenotype (%),[8],40%
same,Population Mitochondria Different-Phenotype (%),[8],32%
same,Population Mitotic Cells (%),[8],48%
same,Population Normal (%),[8],97%
same,Population Tubulin-Different-Phenotype (%),[8],30%
same,Total Cell Count,[8],96
same,Population Apoptotic (%),[9],60%
same,Population Fragmented Nuclei (%),[9],21%
same,Population Healthy Nuclei (%),[9],61%
same,Population Hoechst High Intensity Objects (%),[9],3%
same,Population Membrane Permeable-Phenotype (%),[9],7%
same,Population Mitochondria Different-Phenotype (%),[9],2%
same,Population Mitotic Cells (%),[9],39%
same,Population Normal (%),[9],96%
same,Population Pyknosed Nuclei (%),[9],16%
same,Population Tubulin-Different-Phenotype (%),[9],3%
same,Total Cell Count,[9],297
same,Population Apoptotic (%),[10],73%
same,Population Fragmented Nuclei (%),[10],16%
same,Population Healthy Nuclei (%),[10],72%
same,Population Hoechst High Intensity Objects (%),[10],2%
same,Population Membrane Permeable-Phenotype (%),[10],9%
same,Population Mitochondria Different-Phenotype (%),[10],7%
same,Population Mitotic Cells (%),[10],26%
same,Population Normal (%),[10],97%
same,Population Pyknosed Nuclei (%),[10],10%
same,Population Tubulin-Different-Phenotype (%),[10],6%
same,Total Cell Count,[10],180
same,Population Apoptotic (%),[11],72%
same,Population Fragmented Nuclei (%),[11],33%
same,Population Healthy Nuclei (%),[11],25%
same,Population Hoechst High Intensity Objects (%),[11],9%
same,Population Membrane Permeable-Phenotype (%),[11],41%
same,Population Mitochondria Different-Phenotype (%),[11],33%
same,Population Mitotic Cells (%),[11],27%
same,Population Normal (%),[11],90%
same,Population Pyknosed Nuclei (%),[11],40%
same,Population Tubulin-Different-Phenotype (%),[11],33%
same,Total Cell Count,[11],219
same,Population Apoptotic (%),[12],56%
same,Population Fragmented Nuclei (%),[12],19%
same,Population Healthy Nuclei (%),[12],48%
same,Population Hoechst High Intensity Objects (%),[12],5%
same,Population Membrane Permeable-Phenotype (%),[12],35%
same,Population Mitotic Cells (%),[12],43%
same,Population Normal (%),[12],94%
same,Population Pyknosed Nuclei (%),[12],32%
same,Population Tubulin-Different-Phenotype (%),[12],28%
same,Total Cell Count,[12],98
